Data taken from ChEMBL document CHEMBL1133463, “Novel mutual prodrug of retinoic and butyric acids with enhanced anticancer activity” (J Med Chem, 2000).
Where “and” joins values, the source holds several entries; their conditions need not be identical. Equal entries are not always repeated.

How the values were obtained:
HL-60 [1] = assay: Differentiation activity was determined by evaluation of NBT reduction activity of HL-60 cells, % of NBT positive cells determined; assay type: functional, Homo sapiens
In short: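 HL-60 grown 2 days with or without compound at 0.25 μM. Cultures then given 0.1% NBT, stimulated with 0.4 μM PMA and incubated 30 min at 37 °C. At least 200 cells scored microscopically. % NBT-positive cells taken as stained/total, minus the untreated-culture value. Three independent experiments.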

MIA PaCa-2 = assay: Concentration required to inhibit the colony formation of pancreatic human (PACA) cell lines by 50%; assay type: functional, cell-based
In short: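 PaCa2 single-cell suspensions plated at 400 cells per 60-mm dish. Drug exposure began 24 h after plating. Colonies formed over 7-12 days, then were MeOH-fixed, Giemsa-stained, counted and compared with untreated control. Triplicate assays. Drugs in DMSO, final ≤0.1%.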

HL-60 [2] = assay: In vitro for the differentiation induction activity determined in the human myeloid leukemic cell line HL-60; assay type: functional; settings: read-out: ED50 (the source's name)
In short: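 HL-60 treated 4 days. NBT reduction measured with 0.1% NBT plus 0.4 μM PMA for 30 min at 37 °C, scoring ≥200 cells, with the untreated background subtracted. ED50 is the concentration giving half-maximal NBT reduction, obtained by linear regression and averaged over three independent experiments.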

3LLD122 = assay: Concentration required to inhibit the colony formation of lung carcinoma (3LLD122) cell lines by 50%; assay type: functional, cell-based; settings: Mus musculus
In short: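 Murine 3LLD122 (highly metastatic 3LL subclone) grown in RPMI with 10% FCS and 2 mM glutamine at 37 °C, 5% CO2. Compounds added to the upper layer of a semisolid agar bilayer. Aggregates of >20 cells scored as colonies after 7 days by inverted microscope. Drugs in DMSO at 1:1000 dilution (final DMSO ≤0.1%).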

| Structure (SMILES) | NBT positive cells (HL-60 [1]) | IC50 (MIA PaCa-2) | EC50 (HL-60 [2]) | IC50 (3LLD122) |
| --- | --- | --- | --- | --- |
| CC1=C(/C=C/C(C)=C/C=C/C(C)=C/C(=O)OCOC(=O)C(C)C)C(C)(C)CCC1 | 48% and 54% and 49% |  |  |  |
| CC1=C(/C=C/C(C)=C/C=C/C(C)=C/C(=O)OCOC(=O)C(C)(C)C)C(C)(C)CCC1 | 13% and 21% and 17% |  |  |  |
| CCC(=O)OCOC(=O)/C=C(C)/C=C/C=C(C)/C=C/C1=C(C)CCCC1(C)C | 60% and 56% and 57% |  |  |  |
| CCCC(=O)OCOC(=O)/C=C(C)/C=C/C=C(C)/C=C/C1=C(C)CCCC1(C)C | 72% and 74% and 78% | 4 µM | 0.031 µM | 4.5 µM |
| CCCC(=O)OCOC(=O)C(C)(C)C [AN-9] |  | 30 µM |  | 35 µM |
| CCCC(=O)O [BUTYRIC ACID] |  | 250 µM | 285 µM | > 1000 µM |
| CC1=C(/C=C/C(C)=C/C=C/C(C)=C/C(=O)O)C(C)(C)CCC1 [TRETINOIN] | 21% and 30% and 22% | 9.5 µM | 1.25 µM | 33 µM |
